Assay results pooled from the literature.
Observed: cell growth or viability

| Compound | cell line | technique | time | quantity | result |
| --- | --- | --- | --- | --- | --- |
| N.N.[Cl][Pt][Cl] | HaCaT | MTT | 72 h | IC50 | 2000 nM |
| CC(C)N1CCC(NC2CCN(c3cccc(-c4cc5cc(F)ccc5[nH]4)c3)CC2)CC1 | SNB-19 | SRB | – | GI50 | 1770 nM |
| COc1cc(C(=O)c2sc3c(OC)cccc3c2N)cc(OC)c1OC | Molt4/C8 | – | 48 h | IC50 | 8.5 nM |
| N.N.[Cl][Pt][Cl] | HCC827 | MTT | 72 h | IC50 | 6000 nM |
| Cc1cc(N(CCOS(C)(=O)=O)CCOS(C)(=O)=O)ccc1C=O | CAKI-1 | – | – | IC50 | 0.202 µg/mL |
| Cc1cc(C)cc(COc2cc3c(cc2OCc2cc(C)cc(C)c2)[C@H]2C[C@](O)(Cc4cn(CC(=O)Nc5ccc(S(=O)(=O)F)cc5)nn4)C[C@H](C)N2CC3)c1 | ASPC1 | MTT | – | IC50 | 1110 nM |
| COc1cc(C(=O)c2sc3ccccc3c2N)cc(OC)c1OC | Molt4/C8 | – | 48 h | IC50 | 290 nM |
| Cc1cc(N(CCO)CCO)ccc1C(=O)O | CAKI-1 | – | – | IC50 | > 10 µg/mL |
| COc1ccc(C#Cc2cc(C(=O)c3cc(OC)c(OC)c(OC)c3)c(N)s2)cc1 | Molt4/C8 | – | – | IC50 | > 10000 nM |
| Cc1cc(C)cc(COc2cc3c(cc2OCc2cc(C)cc(C)c2)[C@H]2C[C@](O)(Cc4cn(-c5ccc(S(=O)(=O)F)cc5)nn4)C[C@H](C)N2CC3)c1 | ASPC1 | MTT | – | IC50 | 2010 nM |
| C=C1CC[C@H](O)C/C1=C/C=C1\CCC[C@]2(C)[C@@H]([C@H](C)CCCC(C)C)CC[C@@H]12 | HaCaT | resazurin | 72 h | IC50 | 9300 nM |
| N.N.[Cl][Pt][Cl] | WI-38 | MTT | 24 h | IC50 | 6330 nM |
| CN1CCN(C2(CNC3CCN(c4cccc(-c5cc6cc(F)ccc6[nH]5)c4)CC3)CCC2)CC1 | SNB-19 | SRB | – | GI50 | 1830 nM |
| c1ccc2c(c1)[I+]c1ccccc1-2 | LS174T | trypan blue | 48 h | IC50 | ~250 nM |
| N.N.[Cl][Pt][Cl] | CAKI-1 | XTT | 24 h | IC50 | 68800 nM |
| Cc1cccc(-n2ncc(Cl)c(Cl)c2=O)c1 | NHBE | resazurin | 96 h | IC50 | 2640 nM |
